From PubChem BioAssay
Fh CTSL1 inh: Fasciola hepatica cathepsin L1 inhibitors, primary screen, counter-screen for PFM18AAP inhibitor project, biochemical, QFRET, fluorogenic peptide substrate; recombinant F. hepatica cathepsin L1, Z-Leu-Arg-MCA fluorescence; inhibition, % at 5.96 µM; 0.49% of 300,000 active; AID 1906, 2009;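 active = inhibition above the mean of all tested compounds plus 3 SD, set per screening campaign, cut at about 17% in these data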
NSD2 HMT inh: NSD2 histone methyltransferase inhibitors, primary screen, biochemical, AlphaScreen, single concentration, set 2 | inhibition, % at 12.5 µM | 0.54% of 310,000 active | NSD2 peptide methylation, 120 min; in the data active = inhibition above about 50%
TDP2 absorb: human TDP2 enzyme inhibitors, primary screen, biochemical, epi absorbance, recombinant enzyme; 0.34% of 370,000 active; T5PNP hydrolysis, p-nitrophenol absorbance 415 nm; inhibition, % at 12.8 µM; AID 720702, 2013; Tyrosyl-DNA phosphodiesterase 2 (Homo sapiens), O95551;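 active = inhibition above the mean of all tested compounds plus 3 SD, set per campaign, cut at about 25% in these data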
Target sequence (O95551 whole entry, looked up): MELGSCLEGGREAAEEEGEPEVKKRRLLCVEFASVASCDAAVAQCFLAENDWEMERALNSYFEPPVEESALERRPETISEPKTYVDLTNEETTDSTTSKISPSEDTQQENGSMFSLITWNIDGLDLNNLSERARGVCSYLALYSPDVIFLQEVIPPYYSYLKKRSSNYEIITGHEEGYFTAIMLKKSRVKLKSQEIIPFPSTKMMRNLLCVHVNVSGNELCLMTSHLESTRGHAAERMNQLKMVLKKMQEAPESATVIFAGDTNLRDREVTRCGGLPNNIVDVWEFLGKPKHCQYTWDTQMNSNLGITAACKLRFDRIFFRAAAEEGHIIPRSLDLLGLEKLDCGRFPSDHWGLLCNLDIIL
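System: recombinant human TDP2 / Amount: 120 nM TDP2 per well / Also added: 5 mM T5PNP chromogenic substrate / Doses: 12.8 µM single point, 1% DMSO / Incubation: 2 h at 37 °C / Detection: p-Nitrophenol epi absorbance / Evaluation: % inhibition relative to enzyme-containing and enzyme-free wells / Repeats: singlicate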
UBC9 SUMO inh: inhibitors of in vitro SUMOylation cascade, primary screen, biochemical, HTRF, uHTS. HTRF SUMOylation assay, SAE1/SAE2 + UBC9. inhibition, % at 35 µM. 0.36% of 290,000 active; in the data active = inhibition above about 50%, passing the limit was not always enough
Target sequence (P63279 whole entry, looked up): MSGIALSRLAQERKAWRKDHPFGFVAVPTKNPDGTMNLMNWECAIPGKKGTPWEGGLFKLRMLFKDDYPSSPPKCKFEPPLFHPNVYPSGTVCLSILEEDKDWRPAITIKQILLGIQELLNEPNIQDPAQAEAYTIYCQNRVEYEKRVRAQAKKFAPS
A number is an active result; i = inactive; nt = not tested or not shown. The list is not random: actives were taken first. Their share in the collection is about 1.2%.

SMILES | Fh CTSL1 inh | NSD2 HMT inh | TDP2 absorb | UBC9 SUMO inh
COc1ccc(-c2oc3ncnc(NCCCN(C)C)c3c2-c2ccc(OC)cc2)cc1 | i | i | i | i
CC1=C(c2ccccc2)[N+](=O)C2(CCCC2)N1[O-] | i | i | i | i
O=c1oc(-c2ccccc2)cc(Cl)c1Cl | i | nt | 26.8 | i
CC(=O)c1ccc2c(c1)C1C=CCC1C(C(=O)O)N2 (configuration not stated) | nt | 128 | i | 78
COc1ccc(S(=O)(=O)Nc2ccccc2C(=O)OC2CCCN(C)C2)cc1OC (configuration not stated) | 27 | i | i | i
O=C(Nc1ccccc1NC(=O)c1csnn1)c1csnn1 | 28.1 | i | i | i
O=C1C=C(c2ccccc2)C(c2ccccc2)C1 (configuration not stated) | nt | i | i | nt
COc1ccc(S(=O)(=O)n2nc(OC(=O)c3ccccc3)cc2N)cc1 | i | i | i | i
O=C(NCCc1cccs1)Nc1nnc([C@H]2C[C@H](O)[C@@H](CO)O2)s1 | nt | i | i | nt
Cc1ccc(C(=O)N2[C@@H]3CN(C)C(=O)[C@@]2(Cc2ccccc2)[C@H]2C(=O)N(Cc4ccccc4)C(=O)[C@@H]32)cc1 | nt | nt | i | nt
CC(=O)OC1c2ccccc2C(=O)N1c1ccccc1C (configuration not stated) | i | nt | i | i
COc1cccc(OCC(O)CN2CCC(CN3C(=O)c4cccc5cccc(c45)C3=O)CC2)c1 (configuration not stated) | 33.2 | i | i | i
CC1CCN(CCCn2c(=S)[nH]c3ccc(N4CCOCC4)cc3c2=O)CC1 | i | i | i | 56
Cc1ccc(S(=O)(=O)C(C#N)c2nc3ccccc3nc2N2CCCCC2)cc1 (configuration not stated) | nt | nt | nt | 83
COc1ccccc1CNC(=O)c1c(N)n(CCCN2CCOCC2)c2nc3ccccc3nc12 | nt | i | i | 52
CCCn1cc(C(CC(=O)O)C(=O)O)c2ccccc21 (configuration not stated) | 17 | i | i | i
CC(=O)NC(c1ccccc1)c1nc(-c2cc3ccccc3o2)cs1 (configuration not stated) | nt | i | i | nt
CCNC(COC(=O)c1ccc([N+](=O)[O-])cc1)C1CCCCC1 (configuration not stated) | nt | i | i | nt
Cc1nn(-c2ccccc2)c(N2CCCC2)c1/C=C1\N=C(c2ccc(OC(C)C)cc2)OC1=O | 74 | i | i | i
Cc1ccc2cc(CN(CC3CCCO3)C(=O)NC3CCCCC3)c(=O)[nH]c2c1C (configuration not stated) | i | i | i | i
COC(=O)c1ccc(COC(=O)CNC(=O)c2ccc(OC)cc2)cc1 | nt | i | i | nt
COc1ccccc1NC(=O)Nc1ccnn1Cc1cccs1 | i | i | i | 78
COC(=O)[C@H](CC(C)C)N(CCCc1cn(Cc2ccccc2)nn1)S(=O)(=O)c1ccccc1Br | nt | nt | i | nt
Fc1cccc(-n2c(-c3cccs3)nc3nc4ccccc4nc32)c1 | i | nt | nt | 54.9
COc1ccccc1NC(=O)c1cccc2c(Br)cccc12 | i | i | i | i
SMILES | Fh CTSL1 inh | NSD2 HMT inh | TDP2 absorb | UBC9 SUMO inh
CC(C)c1ccc(C2CC(c3ccc(Br)cc3)=NN2C(N)=S)cc1 (configuration not stated) | 20 | i | i | i
COc1ccccc1-c1nnc(Sc2nc([N+](=O)[O-])nn2C)o1 | 76.6 | i | i | i
CCc1ccc2[nH]c(=O)c(C(c3nnnn3Cc3ccccc3)N3CCOCC3)cc2c1 (configuration not stated) | i | i | i | i
COc1ccc(C(=O)Nc2ccc(-c3nnn(CC(=O)NCc4ccco4)n3)cc2)cc1 | i | i | i | 61
COc1cccc2c1NC(C(=O)O)C1CC=CC21 (configuration not stated) | i | nt | nt | 95
O=c1c2cc(N3CCOCC3)ccc2[nH]c(=S)n1CCCN1CCCC1 | i | i | i | i
O=C(Nc1ccc(S(=O)(=O)Nc2nccs2)cc1)C1CC(=O)N(c2ccc(Cl)cc2)C1 (configuration not stated) | i | i | i | i
CC(C)C[C@H](NC(=O)OC(C)(C)C)c1nnc(SCC(=O)Nc2ccc(Br)cc2)o1 | 99 | i | i | i
CCOC(=O)c1sc(N(Cc2ccccc2)C(=O)COC(=O)c2ccccc2O)nc1C | i | i | i | i
O=C(Nc1ccccc1C(=O)Nc1nccs1)c1ccccc1 | nt | i | i | nt
N#Cc1nc(N2CCCC2)nc(N2CCCC2)n1 | 56.0 | nt | i | i
CC(C)(C)C(=O)[C@@H]1[C@@H]2C(=O)N(C3CCCCC3)C(=O)[C@@H]2[C@H]2c3ccccc3C=CN12 | i | 125 | i | i
CN(C)c1ccc(N=Cc2cccn2C)cc1 | i | nt | 25 | i
Nc1c(C(=O)NCc2ccc3c(c2)OCO3)c2nc3ccccc3nc2n1CCCN1CCOCC1 | i | i | i | i
Fc1ccc(-n2c(-c3cccs3)nc3nc4ccccc4nc32)cc1 | i | i | i | i
COc1ccc(S(=O)(=O)n2nc(OC(C)=O)cc2N(C(C)=O)C(C)=O)cc1 | i | nt | 28.9 | i
CCN(CC)CCOC(=O)/C=C/c1ccccc1 | i | i | i | i
Cc1c(C=O)c(Cl)n(C)c(=O)c1C#N | 67 | nt | 39 | i
Cc1ccccc1CS(=O)(=O)Cc1ccc(C(=O)Nc2cccc(Cl)c2F)o1 | nt | i | i | nt
CC(C)C[C@H](N)c1nnc(SCC(=O)Nc2ccc(Br)cc2)o1 | 91 | i | i | nt
Cn1nnnc1SCC(=O)NCc1cccc(C(=O)O)c1 | i | i | i | i
Nc1c(C(=O)NCc2ccco2)c2nc3ccccc3nc2n1CCc1ccc(F)cc1 | i | i | i | 100
C=CCN(CC#CC1=CCCCC1)Cc1ccccc1 | nt | nt | i | nt
CCC(C)NC(=S)NNC(=O)c1ccncc1 (configuration not stated) | 20 | i | i | i
Nc1[nH]c(C(=O)c2ccc(Cl)cc2)c(-c2ccc(Br)cc2)c1C(=O)c1c[nH]c2ccc(F)cc12 | nt | nt | i | nt
CCOC(=O)c1sc(N(Cc2ccccc2)C(=O)CCl)nc1C | 22 | nt | i | i
CCNC(=O)C1(C)CCCN(Cc2ccc3ccccc3c2Br)C1 (configuration not stated) | nt | i | i | nt
O=C(Nc1ccccc1C(=O)NCCCN1CCOCC1)c1cccc([N+](=O)[O-])c1 | 18 | i | i | i
NC(=O)C1(N2CCCCC2)CCN(C(=O)c2cc(COc3c(F)cccc3F)on2)CC1 | nt | i | i | nt
O=C(CC(c1ccc(F)cc1)c1ccco1)N1CCCC1 (configuration not stated) | 35.7 | i | i | i
